T cruzi inh: inhibitors of intracellular T. cruzi growth, primary screen, luminescence, NIH3T3 host cells; AID 1885, 2009; T. cruzi beta-gal in NIH3T3, 90 h; hit rate 1.4% among 300,000; inhibition, % (concentration not given with the values);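 active means mean inhibition across valid replicates above about 55%, limit read from the data; inconclusive means mean below that limit but half or more replicates reach it; inactive means mean below it, under half of replicates reach it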;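 further: signal also drops with host cell toxicity which is not excluded here; 0% = plate median of DMSO wells and 100% = zero luminescence signal; higher percent means less beta-gal luminescence so fewer parasites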
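System: mouse NIH/3T3 fibroblasts infected with β-gal-expressing T. cruzi Tulahuen C4 / Input: NIH/3T3 cells, 5,000 per well / Buffer or medium: Low-serum DMEM with 2% FBS / Probe or stimulus: 5000 reporter trypomastigotes per well / Schedule: ≥90 h infection period, 3 h prior cell attachment / Measured by: GalScreen luminescence, 60 min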
Beta cell apopt: inhibitors of cytokine-induced beta cell apoptosis, primary screen, luminescence | AID 435005, 2010 | hit rate 0.8% among 300,000 | INS-1E cytokine-induced death, ATP luminescence, 48 h; percent of positive-control rescue, neutral wells zero | protection from apoptosis, % (concentration not given with the values);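 active means Every replicate reaches about 75%, or at least half do and their mean reaches it too, limit read from the data; inconclusive means At least half of replicates reach the limit but their mean does not; inactive means Under half of replicates reach the limit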;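 further: 0% = cytokine-treated negative control wells and 100% = positive control rescue; higher means more ATP so stronger rescue from cytokine killing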
PfHsp90 yeast 2: growth inhibition of PfHsp90-expressing yeast, primary screen, antimalarial PfHsp90 inhibitor project, S. cerevisiae, BacTiter-Glo luminescence, single point, set 2 | BacTiter-Glo ATP, 48 h; yeast lacking PDR1 and PDR3 efflux regulators | hit rate 0.32% among 310,000 | inhibition, % at 9.4 µM;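 active means every replicate shows inhibition above about 80%, whatever the replicate mean, limit read from the data; inconclusive means mean inhibition reaches the set limit but some replicate falls short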;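 further: 0% = DMSO neutral controls and 100% = 20 µM radicicol positive controls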
CSC inhib: cancer stem cell viability inhibitors, primary screen, luminescence. hit rate 1.1% among 300,000. inhibition, % at 7.5 µM. cancer stem cell-like cells viability; in the data active means inhibition above about 75%; inconclusive means no clear call, values can overlap the other calls; tested in HMLE shEcad cells
SKKanGAS inh: S. pyogenes SKKanGAS growth inhibitors in kanamycin, primary screen, streptokinase expression inhibitor project, SKKanGAS strain, BacTiter-Glo luminescence. 6 h. inhibition, % at 7.5 µM. hit rate 1.3% among 300,000. AID 1662, 2009;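 active means mean replicate score, as percent of positive control median, at least 50; inconclusive means mean below 50 but one replicate at or above 50; inactive means mean and every replicate below 50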;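 further: strain carries kanamycin resistance gene driven by streptokinase promoter and grows in 40 µg/ml kanamycin; loss of luminescence reflects streptokinase promoter inhibition or plain growth inhibition; 0% = median of DMSO wells and 100% = positive control at its reference dose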
HIF act: HIF pathway transcriptional activators, primary screen, cell-based, U2OS HRE-luciferase, luminescence; U2OS HRE-luciferase reporter; normalized: DMSO 0%, desferrioxamine 100%; activation, % at 7.5 µM (by protocol); hit rate 0.32% among 300,000; AID 1910, 2009;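 active means mean activation of at least 10% of the iron chelator positive control signal, with at least half of replicates also reaching 10%; inconclusive means mean and replicate majority disagree about reaching 10%; inactive means mean and most replicates under 10%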
Numbers without * were called inactive; ? = inconclusive; . = no result given. Only some compounds are listed: those with a hit (about 3.6% of all), similar ones and a draw of the others.

SMILES	T cruzi inh	Beta cell apopt	PfHsp90 yeast 2	CSC inhib	SKKanGAS inh	HIF act
CCN1CCN(c2ccc(S(=O)(=O)N3CCOCC3)cc2NC(=O)CCSC)CC1	.	-1	26	.	.	.
Cc1cc(NC(=O)c2cc([N+](=O)[O-])ccc2Cl)no1	-16	-11	2	-11	-1	0
Cc1cc(Cl)c(S(=O)(=O)N2CCN(c3ccc(F)cc3)CC2)cc1OCC(N)=O	5	.	-10	11	6	-1
Cc1nn(-c2ccccc2)c(C)c1/C=N/NC(=O)c1cc(-c2cccs2)[nH]n1	-48	37	-9	60	10	0
CCOC(=O)c1c(NC(=O)CCNCc2ccco2)sc2c1CCC2	4	-7	.	10	-5	0
Nc1c(C(=O)Nc2ccccc2)c2nc3ccccc3nc2n1CCCN1CCOCC1	27	2	23	98*	15	0
COc1cc(CNc2ccc(N3CCCC3)cc2)cc(Cl)c1OC	73*	63	2	51	7	-2
O=C(NC(=O)c1ccccc1)Nc1ccc(Cl)cn1	-7	4	2	16	6	0
C/C(=N\O)C(=O)Nc1ccccc1	-13	2	11	-2	1	231*
C/C(=N\Nc1nc2ccccc2s1)c1cccs1	45	9	-40	28	50*	0
CCOC(=O)C(C(C)=O)c1c(Br)c(O)c(O)c2c(C(=O)c3ccc(C)cc3)coc12 (centres undefined)	16	95*	-1	103*	16	2
Cc1nn(-c2ccccc2)c(N2CCCC2)c1/C=N/NC(=O)c1cc(-c2cccnc2)nc2ccccc12	57*	1	7	15	26	-1
COc1ccc(C2CC(c3cccs3)=NN2C(=O)CCl)cc1OC (centres undefined)	62*	-36	15	72	2	1
O=C(N=C1N=C2C=CC(Br)=CN2Cc2ccccc21)c1ccc([N+](=O)[O-])cc1[N+](=O)[O-]	57*	-1	-17	0	9	1
Nc1ncnc(Nc2ccccc2Oc2ccccc2)n1	.	.	-7	.	.	.
COc1ccc(C(=O)c2ccc([N+](=O)[O-])cc2Cl)cc1	60*	2	-19	15	-10	0
Cc1cccc(Oc2nc(-c3ccccn3)nc3ccccc23)c1	-3	81*	-4	11	98*	3
CCNC(=S)N/N=C(\C)c1cc2ccccc2o1	2	2	0	.	-2	1
Cc1ccc(OCCCCN(C)Cc2ccccc2)c(Br)c1	17	1	5	94*	1	-1
CC[C@]1(C(=O)OC)[C@H]2C(=O)N(Cc3ccccc3)C(=O)[C@H]2[C@H]2CN(C)C(=NC)N21	.	.	3	.	.	.
N#C/C(=C/c1ccc(O)cc1)C(=O)NCc1ccc(Cl)cc1	-13	-9	103*	-8	11	-8
CC(C)Sc1cc(N2CCCC2)nc(-c2ccccc2Cl)n1	20	1	.	9	-11	-1
COc1ccc(NC(=O)c2cccc(Cn3cc(Br)c([N+](=O)[O-])n3)c2)c(C)c1	68*	8	.	3	-13	0
Cn1c(N/N=C/c2c[nH]c3ccccc23)nc2ccccc21	8	29	23	-16	29	2
CCOC(=O)c1c(CC(C)C)csc1NC(=O)c1ccccc1C(=O)O	0	-6	-51	1	-2	0
O=S(=O)(NCC(c1cccnc1)N1CCN(Cc2ccccc2)CC1)c1ccc(F)cc1 (centres undefined)	47	2	1	4	0	0
CCOc1ccc2nc(Cl)c(C3CC(c4ccccc4)=NN3C(=O)c3ccco3)cc2c1 (centres undefined)	-1	4	.	34	3	0
C(=N\Nc1nc2ccccc2[nH]1)/c1ccccn1	69*	.	26	.	25	4
Cc1ccccc1N=C1NC(=O)/C(=C/c2cccnc2)S1	-2	-2	-1	0	30	0
